Key:
Mus musculus [1] = experiment: Ex vivo inhibition of 11beta-HSD1 in C57B16 mouse epididymal fat assessed as conversion of [3H]-cortisone to [3H]-cortisol at 10 mg/kg, po after 5 hrs by HPLC analysis relative to vehicle-treated control; assay type: functional
Outline: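 Mice were dosed orally at 10 mg/kg. Epididymal fat was collected 5 h after dosing for the ex vivo readout.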

[2] = Half life in human liver microsomes; assay type: ADME, Microsome
[3] = Half life in mouse liver microsomes; assay type: ADME, Microsome
[4] = target: T1, 11-beta-hydroxysteroid dehydrogenase 1 (Mus musculus, UniProt P50172); experiment: Inhibition of mouse 11beta-HSD1 expressed in CHO cells […] incubated for 30 mins prior to substrate addition measured after 120 mins by chemiluminescence assay; assay type: cell-based
Outline: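 Cell-based assay run in duplicate. Compounds were tested as 11-point 2-fold dilutions, and IC50 was derived. Lower assay threshold was 10 nM.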

[5] = target: T1, 11-beta-hydroxysteroid dehydrogenase 1; experiment: Inhibition of mouse 11beta-HSD1 expressed in CHO cells […] incubated for 30 mins prior to substrate addition measured after 120 mins by chemiluminescence assay in presence of 10% human serum; assay type: cell-based
Outline: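 Cell-based assay with 10% (v/v) human serum in the culture medium. Run in duplicate, with 11-point 2-fold dilutions giving the IC50. Lower threshold was 10 nM.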

[6] = target: 11-beta-hydroxysteroid dehydrogenase 1 (Homo sapiens, UniProt P28845); experiment: Inhibition of human 11beta-HSD1 expressed in CHO cells using cortisone as substrate incubated for 30 mins prior to substrate addition measured after 120 mins by chemiluminescence assay
[7] = Volume of distribution at steady state in C57B6 mouse at 2 mg/kg, iv; assay type: ADME, organism-based; set-up: dose 2 mg/kg, route intravenous; details: in vivo, read-out: Vdss
Outline: (§1)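 Male C57B6 mice. IV dose of 2 mg/kg in 50% DMSO/50% PEG200. Oral dose of 10 mg/kg in 2% Tween/0.5% methyl cellulose in water. Values are PK parameters from the iv and po arms.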

[8] = AUC in C57B6 mouse at 2 mg/kg, iv; assay type: ADME, organism-based; set-up: dose 2 mg/kg, route intravenous; details: plasma; outline: as §1
[9] = Cmax in C57B6 mouse at 10 mg/kg, po; assay type: ADME, organism-based; set-up: dose 10 mg/kg, route oral; details: in vivo; outline: as §1
[10] = Tmax in C57B6 mouse at 10 mg/kg, po; assay type: ADME, organism-based; set-up: dose 10 mg/kg, route oral; details: in vivo; outline: as §1
[11] = Half life in C57B6 mouse at 2 mg/kg, iv; assay type: ADME, organism-based; set-up: dose 2 mg/kg, route intravenous; details: in vivo; outline: as §1
[12] = Oral bioavailability in C57B6 mouse at 10 mg/kg; assay type: ADME, organism-based; details: in vivo; outline: as §1
[13] = Clearance in C57B6 mouse at 2 mg/kg, iv; assay type: ADME, organism-based; set-up: dose 2 mg/kg, route intravenous; details: in vivo; outline: as §1
[14] = AUC in C57B6 mouse at 10 mg/kg, po; assay type: ADME, organism-based; set-up: dose 10 mg/kg, route oral; details: plasma; outline: as §1
[15] = target: T2, 11-beta-hydroxysteroid dehydrogenase type 2 (Homo sapiens, UniProt P80365); experiment: Inhibition of human 11beta-HSD2 expressed in CHO cells using […] as substrate incubated for 30 mins prior to substrate addition measured after 120 mins by scintillation counting analysis; assay type: cell-based
T2 sequence (P80365 whole entry): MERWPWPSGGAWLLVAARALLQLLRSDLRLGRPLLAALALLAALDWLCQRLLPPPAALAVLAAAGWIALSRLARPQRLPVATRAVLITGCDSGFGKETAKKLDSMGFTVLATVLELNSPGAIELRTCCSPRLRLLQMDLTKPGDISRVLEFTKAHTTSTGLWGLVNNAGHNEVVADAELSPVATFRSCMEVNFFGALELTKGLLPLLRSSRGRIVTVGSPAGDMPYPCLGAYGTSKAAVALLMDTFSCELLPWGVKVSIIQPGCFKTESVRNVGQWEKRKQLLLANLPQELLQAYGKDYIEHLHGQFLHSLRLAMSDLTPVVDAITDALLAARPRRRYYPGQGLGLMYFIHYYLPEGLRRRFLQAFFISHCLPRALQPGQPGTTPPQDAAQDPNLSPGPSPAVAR

Cytochrome P450 2C9 = Cytochrome P450 2C9 (Homo sapiens, UniProt P11712); experiment: Inhibition of CYP2C9 (unknown origin); assay type: ADME
[16] = Half life in C57B6 mouse at 10 mg/kg, po; assay type: ADME, organism-based; set-up: dose 10 mg/kg, route oral; details: in vivo; outline: as §1
Mus musculus [17] = species on record: Mus musculus; experiment: Toxicity in C57B6 DIO mouse assessed as body weight gain at after 31 days; details: in vivo, po, 744 h

Chain of 11-beta-hydroxysteroid dehydrogenase 1 (Homo sapiens, UniProt P28845) (P28845 whole entry): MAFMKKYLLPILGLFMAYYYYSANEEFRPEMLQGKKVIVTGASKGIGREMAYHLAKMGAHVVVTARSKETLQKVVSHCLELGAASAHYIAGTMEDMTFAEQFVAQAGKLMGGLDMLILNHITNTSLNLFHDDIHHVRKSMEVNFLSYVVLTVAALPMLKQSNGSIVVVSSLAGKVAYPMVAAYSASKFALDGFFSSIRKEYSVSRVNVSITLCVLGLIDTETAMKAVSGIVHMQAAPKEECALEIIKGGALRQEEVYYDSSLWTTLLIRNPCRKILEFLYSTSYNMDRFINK
T1 sequence (P50172 whole entry): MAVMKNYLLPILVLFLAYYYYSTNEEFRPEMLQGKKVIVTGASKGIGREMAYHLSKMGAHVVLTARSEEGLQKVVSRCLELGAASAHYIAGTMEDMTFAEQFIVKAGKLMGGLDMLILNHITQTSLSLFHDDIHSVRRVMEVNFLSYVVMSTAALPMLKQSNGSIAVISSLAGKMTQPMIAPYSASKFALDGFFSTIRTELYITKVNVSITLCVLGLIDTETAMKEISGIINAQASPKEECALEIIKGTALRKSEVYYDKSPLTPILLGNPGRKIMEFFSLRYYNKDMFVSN
Chain of Cytochrome P450 2C9 (P11712 whole entry): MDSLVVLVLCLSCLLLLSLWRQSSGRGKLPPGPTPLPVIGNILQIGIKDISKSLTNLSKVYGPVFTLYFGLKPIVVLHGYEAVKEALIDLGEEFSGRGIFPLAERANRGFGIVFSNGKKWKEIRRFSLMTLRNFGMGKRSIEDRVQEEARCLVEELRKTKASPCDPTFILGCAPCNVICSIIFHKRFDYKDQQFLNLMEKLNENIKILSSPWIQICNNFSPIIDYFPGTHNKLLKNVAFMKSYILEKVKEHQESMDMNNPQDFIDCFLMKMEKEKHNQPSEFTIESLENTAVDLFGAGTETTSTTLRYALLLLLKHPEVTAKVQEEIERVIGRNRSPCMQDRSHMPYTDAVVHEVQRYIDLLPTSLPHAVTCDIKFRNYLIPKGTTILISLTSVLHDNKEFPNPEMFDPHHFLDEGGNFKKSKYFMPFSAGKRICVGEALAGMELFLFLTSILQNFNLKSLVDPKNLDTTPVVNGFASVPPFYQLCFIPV

half-life [2] [min] | half-life [3] [min] | IC50 [4] [nM] | IC50 [5] [nM] | IC50 [6] [nM] | SMILES | inhibition in vivo at 10 mg/kg (Mus musculus [1]) [%] | other results
10 | 30 | 77 | 18 | – | C[C@@H]1CN(c2ccc(F)cc2C(F)(F)F)CCN1S(=O)(=O)c1cn(C)c(C(C)(O)C(F)(F)F)n1 (some centres not stated) | 33 | –
10 | 23 | 165 | 1390 | – | C[C@@H]1CN(c2ccc(F)cc2C(F)(F)F)CCN1S(=O)(=O)c1nc(C(C)(O)C(F)(F)F)n(C)n1 (some centres not stated) | 38 | –
> 30 | 17 | 10 | 10 | 15 | C[C@@H]1CN(c2ccc(F)cc2C(F)(F)F)CCN1S(=O)(=O)c1ccc(C(C)(O)C(F)(F)F)s1 (some centres not stated) | 44 | –
> 30 | 17 | 10 | 10 | 17 | C[C@@H]1CN(c2ccc(F)cc2C(F)(F)F)CCN1S(=O)(=O)c1ccc([C@@](C)(O)C(F)(F)F)s1 | 80 | Vd [7]: 5.8 L/kg; AUC [8]: 3590 ng·h/mL; Cmax [9]: 449 ng/mL; Tmax [10]: 30 min; half-life [11]: 570 min; bioavailability [12]: 19%; clearance [13]: 9 mL/min/kg; AUC [14]: 3400 ng·h/mL; IC50 [15]: > 100000 nM
> 30 | > 30 | 10 | 10 | 10 | C[C@@H]1CN(c2ccc(F)cc2C(F)(F)F)CCN1S(=O)(=O)c1ccc([C@](C)(O)C(F)(F)F)s1 | 5 | –
17 | 17 | – | – | – | C[C@@H]1CN(c2ccc(C(N)=O)cc2C(F)(F)F)CCN1S(=O)(=O)c1ccc([C@@](C)(O)C(F)(F)F)s1 | 87 | inhibition (INH) (Cytochrome P450 2C9): Active
10 | 17 | – | – | – | C[C@@H]1CN(c2ccc(C(N)=O)cc2C(F)(F)F)CCN1S(=O)(=O)c1ccc([C@](C)(O)C(F)(F)F)s1 | 86 | inhibition (INH) (Cytochrome P450 2C9): Active
10 | 30 | 40 | 48 | – | C[C@@H]1CN(c2ccc(F)cc2C(F)(F)F)CCN1S(=O)(=O)c1ccc([C@@](O)(C(N)=O)C(F)(F)F)cc1 | < 10 | –
27 | 30 | 20 | 41 | – | C[C@@H]1CN(c2ccc(F)cc2C(F)(F)F)CCN1S(=O)(=O)c1ccc([C@](O)(C(N)=O)C(F)(F)F)cc1 | < 10 | –
18 | 30 | 10 | 10 | 23 | C[C@@H]1CN(c2ccc(F)cc2C(F)(F)F)CCN1S(=O)(=O)c1cccc([C@@](O)(C(N)=O)C(F)(F)F)c1 | 82 | Vd [7]: 1.8 L/kg; half-life [16]: 168 min; AUC [8]: 6130 ng·h/mL; Cmax [9]: 1550 ng/mL; Tmax [10]: 120 min; half-life [11]: 252 min; bioavailability [12]: 46%; clearance [13]: 5.4 mL/min/kg; AUC [14]: 14000 ng·h/mL; IC50 [15]: > 100000 nM
< 2 | < 2 | 10 | 10 | 51 | C[C@@H]1CN(c2ccc(F)cc2C(F)(F)F)CCN1S(=O)(=O)c1cccc([C@](O)(C(N)=O)C(F)(F)F)c1 | 38 | –
21 | 18 | – | – | – | C[C@@H]1CN(c2ccc(F)cc2C(F)(F)F)CCN1S(=O)(=O)c1ncc([C@@](O)(C(N)=O)C(F)(F)F)s1 | 83 | –
19 | > 30 | – | – | – | C[C@@H]1CN(c2ccc(F)cc2C(F)(F)F)CCN1S(=O)(=O)c1ncc([C@](O)(C(N)=O)C(F)(F)F)s1 | 17 | –
18 | 18 | 10 | 10 | 145 | C[C@@H]1CN(c2ccc(F)cc2C(F)(F)F)CCN1S(=O)(=O)c1ccc([C@](O)(C(N)=O)C(F)(F)F)s1 | 50 | –
– | 26 | – | – | – | C[C@@H]1CN(c2ccc(F)cc2C(F)(F)F)CCN1S(=O)(=O)c1ccc(C(O)(c2nnc[nH]2)C(F)(F)F)s1 (some centres not stated) | 57 | –
– | – | – | – | – | CN(CCOc1ccc(CC2SC(=O)NC2=O)cc1)c1ccccn1 (configuration not stated) [ROSIGLITAZONE] | – | Activity (Mus musculus [17]): Non-toxic
